Active and inactive are the calls of the source. No cut-off for these calls is given here. A value given as a limit tells only on which side of the number the result lay.

One test deals with Influenza B virus. Kind of test: Antiviral activity against influenza B virus infected in MDCK cells assessed as inhibition of virus-induced cytopathic effect after 3 days by MTS assay. The test is classed as functional, organism-based. The essentials:
(§1)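 Confluent cell monolayers were infected with 100 CCID50 of virus and allowed 2 h adsorption at 37 °C. Virus was then removed and serial compound dilutions were added. Cultures were incubated at 37 °C for 3 days, until CPE was complete in the untreated virus control. EC50 was the concentration giving 50% inhibition of virus-induced CPE, by visual score or by MTS formazan cell viability.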
(Cytopathic effects are the visible damage that an infection or toxin causes in cultured cells.)

The subject of another test is Human alphaherpesvirus 2. Kind of test: Antiviral activity against Herpes simplex virus 2 G infected in human HEL cells assessed as inhibition of virus-induced cytopathic effect after 3 days by MTS assay. The test is classed as functional, organism-based. Conditions: strain G. The essentials: as §1
For a further test, the system named is Sindbis virus. Kind of test: Antiviral activity against Simbidis virus infected in african green monkey Vero cells assessed as inhibition of virus-induced cytopathic effect after 3 days by MTS assay. The test is classed as functional, organism-based. Put shortly: as §1
The next test has as its system Staphylococcus aureus. Kind of test: Antibacterial activity against Staphylococcus aureus after 24 hrs by serial dilution method. It counts as functional.
In a further test the test system is Bacillus subtilis. The test can be described thus: Antibacterial activity against Bacillus subtilis after 24 hrs by serial dilution method. The test is classed as functional.
The test system of test [1] is Influenza A virus. Kind of test: Antiviral activity against influenza A virus H1N1 infected in MDCK cells assessed as inhibition of virus-induced cytopathic effect after 3 days by MTS assay. The test is classed as functional, organism-based. The essentials: as §1
The test system of a further test is Coxsackievirus B4. Kind of test: Antiviral activity against Coxsackie virus B4 infected in african green monkey Vero cells assessed as inhibition of virus-induced cytopathic effect after 3 days by MTS assay. The test is classed as functional, organism-based. Put shortly: as §1
The test system of another test is Candida albicans. Kind of test: Antifungal activity against Candida albicans after 48 hrs by serial dilution method. It counts as functional. The essentials:
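Serial compound dilutions in Sabouraud dextrose broth (tube dilution), incubated 37 °C for 48 h. MIC was read as the lowest concentration with no growth.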

In test [2] the test system is Mammalian orthoreovirus 1. The test can be described thus: Antiviral activity against Reovirus 1 infected in african green monkey Vero cells assessed as inhibition of virus-induced cytopathic effect after 3 days by MTS assay. The test is classed as functional, organism-based. Put shortly:
as §1

For test [3], the system named is Influenza A virus. Kind of test: Antiviral activity against influenza A virus H3N2 infected in MDCK cells assessed as inhibition of virus-induced cytopathic effect after 3 days by MTS assay. It counts as functional, organism-based. The essentials:
as §1

The next test has as its system Vaccinia virus. The test can be described thus: Antiviral activity against Vaccinia virus infected in human HEL cells assessed as inhibition of virus-induced cytopathic effect after 3 days by MTS assay. The test is classed as functional, organism-based. Conditions: Orthopoxvirus vaccinia. The essentials: as §1
Another test deals with Aspergillus niger. Kind of test: Antifungal activity against Aspergillus niger after 7 days by serial dilution method. The test is classed as functional.
In another test the test system is Escherichia coli. The test can be described thus: Antibacterial activity against Escherichia coli after 24 hrs by serial dilution method. The test is classed as functional.
Another test concerns Felid alphaherpesvirus 1. The test can be described thus: Antiviral activity against Feline herpesvirus 1 infected in […] cells assessed as inhibition of virus-induced cytopathic effect after 3 days by MTS assay. It counts as functional, organism-based. Put shortly:
as §1

A further test relates to Punta Toro virus. The test can be described thus: Antiviral activity against Punta toro virus infected in african green monkey Vero cells assessed as inhibition of virus-induced cytopathic effect after 3 days by MTS assay. The test is classed as functional, organism-based. Put shortly:
as §1

In test [4] the test system is Human alphaherpesvirus 1. The test can be described thus: Antiviral activity against Herpes simplex virus 1 KOS infected in human HEL cells assessed as inhibition of virus-induced cytopathic effect after 3 days by MTS assay. It counts as functional, organism-based. Put shortly: as §1
For test [5], the system named is Human alphaherpesvirus 1. The test can be described thus: Antiviral activity against acyclovir-resistant […] kinase-deficient HSV1 KOS infected in human HEL cells assessed as inhibition of virus-induced cytopathic effect after 3 days by MTS assay. The test is classed as functional, organism-based. Put shortly: as §1
Test [6] concerns Vesicular stomatitis virus. The test can be described thus: Antiviral activity against VSV infected in human HEL cells assessed as inhibition of virus-induced cytopathic effect after 3 days by MTS assay. It counts as functional, organism-based. Put shortly:
as §1

A further test concerns Human respirovirus 3. The test can be described thus: Antiviral activity against Parainfluenza 3 virus infected in african green monkey Vero cells assessed as inhibition of virus-induced cytopathic effect after 3 days by MTS assay. The test is classed as functional, organism-based. Put shortly:
as §1

In the next test the test system is Feline coronavirus. The test can be described thus: Antiviral activity against Feline caronavirus infected in […] cells assessed as inhibition of virus-induced cytopathic effect after 3 days by MTS assay. The test is classed as functional, organism-based. The essentials:
as §1

As for `O=C(/C=C/c1ccccc1)N/N=C/c1ccccc1`, the inhibition entry (in the test on Influenza B virus; in the test on Human alphaherpesvirus 2; in the test on Sindbis virus; in the test with Influenza A virus [1]; in the test on Coxsackievirus B4; in [2]) was “inactive” in each case. Moreover, the inhibition result in the test on Influenza A virus [3], with Vaccinia virus, with Felid alphaherpesvirus 1, in the test on Punta Toro virus, with Human alphaherpesvirus 1 [4] and with Human alphaherpesvirus 1 [5] was “inactive” each time. For the same compound, the inhibition result (in test [6]; in the test with Human respirovirus 3; in the test with Feline coronavirus) was “inactive” in each case. The MBC in the test with Staphylococcus aureus is on record as more than 0.2 uM/ml; in the test with Bacillus subtilis, more than 0.2 uM/ml; in the test on Escherichia coli it was 0.05 uM/ml. Also, the MFC against Candida albicans and in the test on Aspergillus niger was more than 0.2 uM/ml in each case. Moreover, the “-logMIC” value in the test on Aspergillus niger is recorded as 1.6.
With `Cc1ccc(C(=O)N/N=C/c2ccccc2)cc1`, the inhibition result (in the test on Influenza B virus; in the test with Human alphaherpesvirus 2; in the test on Sindbis virus; with Influenza A virus [1]; with Coxsackievirus B4; in test [2]) was “inactive” in each case. The inhibition entry in the test with Influenza A virus [3], in the test with Vaccinia virus, in the test on Felid alphaherpesvirus 1, in the test on Punta Toro virus, with Human alphaherpesvirus 1 [4] and with Human alphaherpesvirus 1 [5] was “inactive” each time. Besides, the inhibition entry (in [6]; with Human respirovirus 3; with Feline coronavirus) was “inactive” in each case. For the same compound, the MBC is given as more than 0.21 uM/ml in the test on Staphylococcus aureus, 0.21 uM/ml against Bacillus subtilis and 0.052 uM/ml against Escherichia coli. Besides, the MFC in the test on Candida albicans and against Aspergillus niger was more than 0.21 uM/ml throughout. For the same compound, the “-logMIC” value in the test on Aspergillus niger came out at 1.88.
With `Cc1cccc(C(=O)N/N=C/c2ccccc2Cl)c1`, the inhibition result (with Influenza B virus; with Human alphaherpesvirus 2; in the test with Sindbis virus; in the test on Influenza A virus [1]; with Coxsackievirus B4; in test [2]) was “inactive” in each case. In addition, the inhibition entry in the test on Influenza A virus [3], in the test on Vaccinia virus, with Felid alphaherpesvirus 1, with Punta Toro virus, with Human alphaherpesvirus 1 [4] and in the test with Human alphaherpesvirus 1 [5] was “inactive” throughout. Besides, the inhibition entry (in [6]; in the test with Human respirovirus 3; in the test with Feline coronavirus) was “inactive” in each case. Also, the MBC with Staphylococcus aureus is on record as more than 0.183 uM/ml; against Bacillus subtilis it was 0.045 uM/ml; against Escherichia coli, 0.045 uM/ml. In addition, the MFC in the test with Candida albicans and in the test on Aspergillus niger was more than 0.183 uM/ml in each case. For the same compound, in the test with Aspergillus niger, the “-logMIC” value worked out at 1.51.
Regarding `Cc1ccc(C(=O)N/N=C/c2ccccc2Cl)cc1`, the inhibition entry (in the test on Influenza B virus; in the test on Human alphaherpesvirus 2; in the test with Sindbis virus; in the test with Influenza A virus [1]; in the test with Coxsackievirus B4; in test [2]) was “inactive” in each case. The inhibition entry with Influenza A virus [3], in the test on Vaccinia virus, with Felid alphaherpesvirus 1, in the test on Punta Toro virus, with Human alphaherpesvirus 1 [4] and in the test with Human alphaherpesvirus 1 [5] was “inactive” in each case. For the same compound, the inhibition result (in test [6]; in the test on Human respirovirus 3; in the test with Feline coronavirus) was “inactive” each time. Further, the MBC was 0.045 uM/ml with Staphylococcus aureus, 0.183 uM/ml in the test with Bacillus subtilis and 0.045 uM/ml against Escherichia coli. Further, the values for the MFC in the test on Candida albicans and with Aspergillus niger were more than 0.183 uM/ml and 0.183 uM/ml, respectively. Moreover, the “-logMIC” value in the test with Aspergillus niger was 1.61.
For the compound `CCCCCCCCCCCCCC(=O)N/N=C/c1ccccc1Cl`, the inhibition result (in the test on Influenza B virus; with Human alphaherpesvirus 2; in the test with Sindbis virus; with Influenza A virus [1]; in the test with Coxsackievirus B4; in test [2]) was “inactive” in each case. Moreover, the inhibition entry in the test with Influenza A virus [3], with Vaccinia virus, in the test with Felid alphaherpesvirus 1, in the test with Punta Toro virus, in the test on Human alphaherpesvirus 1 [4] and with Human alphaherpesvirus 1 [5] was “inactive” in each case. For the same compound, the inhibition result (in test [6]; in the test on Human respirovirus 3; with Feline coronavirus) was “inactive” throughout. Further, the MBC against Staphylococcus aureus is listed as more than 0.137 uM/ml; with Bacillus subtilis, more than 0.137 uM/ml; against Escherichia coli, 0.034 uM/ml. For the same compound, the MFC in the test with Candida albicans and against Aspergillus niger was more than 0.137 uM/ml throughout. Further, in the test with Aspergillus niger, the “-logMIC” value was found to be 1.12.
`O=C(N/N=C/c1ccccc1)c1cc([N+](=O)[O-])cc([N+](=O)[O-])c1`: the inhibition result (in the test with Influenza B virus; in the test on Human alphaherpesvirus 2; in the test with Sindbis virus; in the test on Influenza A virus [1]; in the test with Coxsackievirus B4; in test [2]) was “inactive” in each case. In addition, the inhibition result with Influenza A virus [3], in the test with Vaccinia virus, in the test with Felid alphaherpesvirus 1, in the test on Punta Toro virus, in the test on Human alphaherpesvirus 1 [4] and in the test on Human alphaherpesvirus 1 [5] was “inactive” in each case. Also, the inhibition entry (in [6]; in the test on Human respirovirus 3; with Feline coronavirus) was “inactive” in each case. For the same compound, the MBC in the test on Staphylococcus aureus is on record as more than 0.159 uM/ml; in the test on Bacillus subtilis it was 0.159 uM/ml; against Escherichia coli, more than 0.159 uM/ml. In addition, the MFC in the test on Candida albicans is 0.159 uM/ml; with Aspergillus niger it was 0.079 uM/ml. The “-logMIC” value in the test with Aspergillus niger is listed as 1.7.
Take `C/C=C/C=C/C(=O)N/N=C/c1ccccc1Cl`: the inhibition result (in the test with Influenza B virus; in the test on Human alphaherpesvirus 2; with Sindbis virus; in the test with Influenza A virus [1]; in the test with Coxsackievirus B4; in [2]) was “inactive” each time. Besides, the inhibition entry with Influenza A virus [3], in the test on Vaccinia virus, in the test on Felid alphaherpesvirus 1, in the test with Punta Toro virus, in the test with Human alphaherpesvirus 1 [4] and with Human alphaherpesvirus 1 [5] was “inactive” throughout. In addition, the inhibition result (in [6]; in the test on Human respirovirus 3; with Feline coronavirus) was “inactive” in each case. Further, the results for the MBC in the test with Staphylococcus aureus, in the test on Bacillus subtilis and against Escherichia coli were more than 0.201 uM/ml, 0.05 uM/ml and 0.1 uM/ml, respectively. Moreover, the MFC in the test with Candida albicans and against Aspergillus niger was more than 0.201 uM/ml in each case. Further, in the test on Aspergillus niger, the “-logMIC” value worked out at 1.5.
For `CCCCCCCCCCCC(=O)N/N=C/c1ccccc1Cl`, the inhibition entry (with Influenza B virus; with Human alphaherpesvirus 2; in the test with Sindbis virus; in the test with Influenza A virus [1]; in the test on Coxsackievirus B4; in test [2]) was “inactive” throughout. Moreover, the inhibition result in the test on Influenza A virus [3], with Vaccinia virus, in the test on Felid alphaherpesvirus 1, with Punta Toro virus, with Human alphaherpesvirus 1 [4] and in the test on Human alphaherpesvirus 1 [5] was “inactive” in each case. Besides, the inhibition entry (in [6]; in the test on Human respirovirus 3; in the test with Feline coronavirus) was “inactive” in each case. The MBC is recorded as more than 0.148 uM/ml in the test with Staphylococcus aureus, 0.148 uM/ml with Bacillus subtilis and 0.009 uM/ml against Escherichia coli. For the same compound, the MFC against Candida albicans and with Aspergillus niger was more than 0.148 uM/ml in each case. Also, the “-logMIC” value in the test with Aspergillus niger was determined as 1.43; in the test on Escherichia coli, 1.8.

The record behind these values is ChEMBL document CHEMBL1177846, “Benzylidene/2-chlorobenzylidene hydrazides: synthesis, antimicrobial activity, QSAR studies and antiviral evaluation” (Eur J Med Chem, 2010).
